# Screening results as filed in PubChem BioAssay.
# This is one part of a sample in which hits are shown more often than they occur.
# HUVEC inhibit: blocks proliferation of human endothelial cells. HUVEC proliferation, CellTiter-Glo luminescence, 72 h; hits give low values. viability, % at 10 µM (by protocol). 1.1% of 86,000 active. AID 648;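 active = viability at or below 30%; inactive = viability above 30%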;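 note: 100% = median luminescence of DMSO-only cell control wells on each plate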
# PTEN del growth: suppresses growth of cells with PTEN deletion | AID 827 | viability, % at 10 µM | HCT116 PTEN-null viability, CellTiter-Glo, 60 h; hits give low values | 1.2% of 140,000 active;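 active = viability at or below a set limit, 4 SD under the median of all tested compounds, cut at about 3.7% in these data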;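 note: PTEN knockout HCT116 line with beta catenin targeted HCT116 as companion control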
# Lung fibro prol: blocks proliferation of human lung fibroblasts; LL 47 human lung fibroblast viability, ATP luminescence; hits give low values; viability, % at 10 µM; 1.1% of 85,000 active; AID 719;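 active = viability at or below 50% in the single dose screen; inactive = viability above 50%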;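 note: compound exposure lasted 72 h before the ATP readout; 100% = median luminescence of untreated cell-only wells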
#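 Benchmarks: Cell-only wells, no compound | Test system: LL 47 human lung fibroblasts, passage 12 or lower | Input: 1,150 cells/well | Measured by: CellTiter-Glo luminescence measuring cellular ATP | Medium: IMEM, 15% FBS supplement | Schedule: Overnight attachment after seeding, then 72 h compound exposure at 37 °C | Doses: Compound addition at 0.1% DMSO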
# bCat KO growth: beta-catenin-lacking colon tumor cell growth suppression. HCT116 beta-catenin knockout viability, CellTiter-Glo, 60 h; hits give low values. viability, % at 10 µM. 1.5% of 140,000 active. AID 818;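 active = viability at or under a set limit, the compound median less 4 SD, cut at about 6% in these data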;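 note: 0% = Hyamine 1622 control at 20 µM and 100% = untreated cell control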
# H69AR growth 86K: blocks growth of human H69AR lung tumor cells; viability, % at 10 µM; H69AR lung tumor viability, ATP luminescence, 72 h; hits give low values; AID 598; 6% of 85,000 active;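 active = viability at or below 40%; inactive = viability above 40%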;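 note: multidrug resistant small cell line overexpressing MRP-1 efflux transporter; 100% = mean luminescence of untreated control wells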
# Active calls of the source: *; . = no result shown.
SMILES,HUVEC inhibit,PTEN del growth,Lung fibro prol,bCat KO growth,H69AR growth 86K
CCC(=NCCOc1ccc(Cl)cc1)c1c(O)n(C)c(=O)n(C)c1=O,88.5,33.0,103.5,17.8,84.8
CCOC(=O)C1=C(N)Oc2cc(C)oc(=O)c2C12C(=O)N1c3c(cccc32)C(C)=CC1(C)C (stereo not drawn),82.6,62.6,98.5,31.4,72.8
CCc1nc2ccccc2c(=O)n1-c1ccc2ccccc2c1,80.7,94.6,91.0,86.6,30.8*
O=c1[nH]c(=O)n(C2CCCCCC2)c(O)c1C=NC1CCN(Cc2ccccc2)CC1,103.2,73.3,94.9,92.5,35.1*
CCc1cccc(CC)c1NC(=S)N1CC2CC(C1)c1cccc(=O)n1C2 (stereo not drawn),.,92.8,.,89.0,.
COC(=NC1CCCCC1)C(O)c1c[nH]c2ccccc12 (stereo not drawn),97.9,82.0,93.8,83.1,91.7
Cc1cccc(OP(=O)(Oc2ccccc2)OC(c2ccccc2)C(F)(F)F)c1 (stereo not drawn),.,62.8,.,64.6,.
O=P(NCc1ccccc1)(Oc1ccccc1)Oc1ccccc1,.,79.5,.,71.0,.
Brc1ccc(C2N3CCCN23)cc1 (stereo not drawn),.,99.6,.,91.0,.
Clc1cccc(Cl)c1CN1CCN(c2ccccc2)CC1,.,78.2,.,73.3,.
Cc1nn(C)cc1/C=C1/CC2C3CC=C4CC(O)CCC4(C)C3CCC2(C)C1=O (stereo not drawn),105.7,.,100.5,.,9.0*
O=C1CN=C(c2cccs2)c2c(sc3c2CCCC3)N1,62.4,25.5,94.7,24.7,21.4*
FC(F)(F)c1ccc2c(c1)nnn2C1CCN(Cc2nnnn2Cc2ccccc2)CC1,70.4,42.2,92.8,54.7,.
Cc1ccc(Cn2nnnc2CN2CCC(n3nnc4cc(C(F)(F)F)ccc43)CC2)cc1,53.9,43.2,75.5,47.0,2.0*
Cc1ccc(Cn2nnnc2CN2CCC(n3nnc4cc(C)ccc43)CC2)cc1,65.3,43.0,89.6,47.3,26.8*
CCOC(=O)C1=C(N)Oc2cc(C)oc(=O)c2C12C(=O)N1c3c(cc(OC)cc32)C(C)=CC1(C)C (stereo not drawn),90.6,42.6,96.3,60.0,31.4*
CCCCC1(CCCC)C(=O)NC(=Nc2cccc(C)c2)NC1=O,58.6,12.0,51.6,31.7,7.8*
Fc1ccc2c(c1)nnn2C1CCN(Cc2c(Cl)cccc2Cl)CC1,88.8,72.1,96.1,83.2,87.5
Fc1ccc2c(c1)nnn2C1CCN(Cc2nnnn2C2CCCCC2)CC1,96.8,91.9,91.8,92.2,27.5*
O=C(c1cccn2c(=O)c3ccc(Cl)cc3nc12)N1CCC2(CC1)OCCO2,94.4,98.5,93.8,95.2,94.0
Clc1ccc(COC(Cn2ccnc2)c2ccc(Cl)cc2Cl)c(Cl)c1 (stereo not drawn),41.2,39.8,81.7,35.4,2.3*
CC12CCC3C(CC=C4CC(O)CCC43C)C1C/C(=C\c1ccccc1F)C2=O (stereo not drawn),.,56.8,.,56.9,.
Cc1cccn2c(=O)c3c(nc12)N1CCC(Cc2ccccc2)CC1C1(C3)C(=O)N(C)C(=O)N(C)C1=O (stereo not drawn),74.0,70.4,102.6,68.4,28.8*
CN1C(=O)C(=Cc2ccccc2OCc2ccccc2Cl)C(=O)N(C)C1=O,.,47.9,.,42.7,.
COc1cc(/C=C(/C)[N+](=O)[O-])ccc1OCc1ccccc1Cl,.,1.2*,.,1.6*,.
